{"source": "ChEMBL document CHEMBL1127405", "about": "“Synthesis and antitumor evaluation of bis[(pivaloyloxy)methyl] 2'-deoxy-5-fluorouridine 5'-monophosphate (FdUMP): a strategy to introduce nucleotides into cells” (J Med Chem, 1994)", "type_in_all_cases": "functional", "key": {"Mus musculus [1]": {"tested_on": "Mus musculus", "assay": "The compound was tested for mean survival time for 15 mice implanted Intraperitoneally with P-388/FU Leukemia cell line at 150 mg/kg", "conditions": "route intraperitoneal", "method_in_brief": "(§1)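 P-388/0 or P-388/FU cells (1×10^6) implanted ip into male BDF1 mice on day 0. Dosing was ip, daily for 5 consecutive days beginning 24 h later, in saline or Emulphor 620 vehicle. Six mice per treated group. Animals followed to death and median survival time recorded in days. The control group had 15 mice.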"}, "Mus musculus [2]": {"tested_on": "Mus musculus", "assay": "The compound was tested for mean survival time for 15 mice implanted Intraperitoneally with P-388/FU Leukemia cell line at 100 mg/kg", "conditions": "route intraperitoneal", "method_in_brief": "as §1"}, "Mus musculus [3]": {"tested_on": "Mus musculus", "assay": "The compound was tested for change in weight for mice implanted intraperitoneally with P-388/FU Leukemia cell line at 67 mg/kg", "conditions": "route intraperitoneal", "method_in_brief": "(§2)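 Male BDF1 mice inoculated ip on day 0 with 1 × 10^6 leukemia cells (six mice per group, average weight 22 g). Dosing ip once daily for 5 consecutive days starting 24 h after implantation. Fluoropyrimidine references in 0.9% saline; prodrugs formulated with Emulphor 620; vehicle controls 0.2 mL. Percent body weight change recorded per group.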"}, "Mus musculus [4]": {"tested_on": "Mus musculus", "assay": "The compound was tested for change in weight for mice implanted intraperitoneally with P-388/FU Leukemia cell line at 100 mg/kg", "conditions": "route intraperitoneal", "method_in_brief": "as §2"}, "Mus musculus [5]": {"tested_on": "Mus musculus", "assay": "The compound was tested for mean survival time for 15 mice implanted Intraperitoneally with P-388/0 Leukemia cell line at 150 mg/kg", "conditions": "route intraperitoneal", "method_in_brief": "as §1"}, "Mus musculus [6]": {"tested_on": "Mus musculus", "assay": "The compound was tested for increase in life span for mice implanted intraperitoneally with P-388/0 Leukemia cell line at 67 mg/kg", "conditions": "P388, ip, route intraperitoneal", "method_in_brief": "(§3)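 Male BDF1 mice, six per group, implanted ip with 1×10^6 P-388/0 or P-388/FU cells on day 0. Dosed ip daily for 5 days from 24 h post-implant, in saline or Emulphor 620 vehicle. Mice observed until death. %ILS = (T/C − 1)×100, from median survival of treated mice (T) versus saline-treated controls (C).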"}, "Mus musculus [7]": {"tested_on": "Mus musculus", "assay": "The compound was tested for change in weight for mice implanted intraperitoneally with P-388/0 Leukemia cell line at 150 mg/kg", "conditions": "route intraperitoneal", "method_in_brief": "as §2"}, "Mus musculus [8]": {"tested_on": "Mus musculus", "assay": "The compound was tested for increase in life span for mice implanted intraperitoneally with P-388/FU Leukemia cell line at 100 mg/kg", "conditions": "P388, ip, route intraperitoneal", "method_in_brief": "as §3"}, "Mus musculus [9]": {"tested_on": "Mus musculus", "assay": "The compound was tested for increase in life span for mice implanted intraperitoneally with P-388/FU Leukemia cell line at 150 mg/kg", "conditions": "P388, ip, route intraperitoneal", "method_in_brief": "as §3"}, "Mus musculus [10]": {"tested_on": "Mus musculus", "assay": "The compound was tested for increase in life span for mice implanted intraperitoneally with P-388/FU Leukemia cell line at 67 mg/kg", "conditions": "P388, ip, route intraperitoneal", "method_in_brief": "as §3"}, "Mus musculus [11]": {"tested_on": "Mus musculus", "assay": "The compound was tested for increase in life span for mice implanted intraperitoneally with P-388/0 Leukemia cell line at 150 mg/kg", "conditions": "P388, ip, route intraperitoneal", "method_in_brief": "as §3"}, "Mus musculus [12]": {"tested_on": "Mus musculus", "assay": "The compound was tested for mean survival time for 15 mice implanted Intraperitoneally with P-388/0 Leukemia cell line at 67 mg/kg", "conditions": "route intraperitoneal", "method_in_brief": "as §1"}, "Mus musculus [13]": {"tested_on": "Mus musculus", "assay": "The compound was tested for change in weight for mice implanted intraperitoneally with P-388/0 Leukemia cell line at 67 mg/kg", "conditions": "route intraperitoneal", "method_in_brief": "as §2"}, "Mus musculus [14]": {"tested_on": "Mus musculus", "assay": "The compound was tested for […] implanted Intraperitoneally with P-388/FU Leukemia cell line at 67 mg/kg", "conditions": "route intraperitoneal"}, "Mus musculus [15]": {"tested_on": "Mus musculus", "assay": "The compound was tested for change in weight for mice implanted intraperitoneally with P-388/0 Leukemia cell line at 100 mg/kg", "conditions": "route intraperitoneal", "method_in_brief": "as §2"}, "Mus musculus [16]": {"tested_on": "Mus musculus", "assay": "The compound was tested for change in weight for mice implanted intraperitoneally with P-388/FU Leukemia cell line at 150 mg/kg", "conditions": "route intraperitoneal", "method_in_brief": "as §2"}, "Mus musculus [17]": {"tested_on": "Mus musculus", "assay": "The compound was tested for mean survival time for 15 mice implanted Intraperitoneally with P-388/0 Leukemia cell line at 100 mg/kg", "conditions": "route intraperitoneal", "method_in_brief": "as §1"}, "Mus musculus [18]": {"tested_on": "Mus musculus", "assay": "The compound was tested for increase in life span for mice implanted intraperitoneally with P-388/0 Leukemia cell line at 100 mg/kg", "conditions": "P388, ip, route intraperitoneal", "method_in_brief": "as §3"}, "Mus musculus [19]": {"tested_on": "Mus musculus", "assay": "The compound was tested for increase in life span for mice implanted intraperitoneally with P-388/FU Leukemia cell line at 40 mg/kg", "conditions": "P388, ip, route intraperitoneal", "method_in_brief": "as §3"}, "Mus musculus [20]": {"tested_on": "Mus musculus", "assay": "The compound was tested for increase in life span for mice implanted intraperitoneally with P-388/FU Leukemia cell line at 20 mg/kg", "conditions": "P388, ip, route intraperitoneal", "method_in_brief": "as §3"}, "Mus musculus [21]": {"tested_on": "Mus musculus", "assay": "The compound was tested for change in weight for mice implanted intraperitoneally with P-388/0 Leukemia cell line at 30 mg/kg", "conditions": "route intraperitoneal", "method_in_brief": "(§4)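 Male BDF1 mice (six per group, average 22 g) given 1×10^6 P-388 cells ip on day 0. Drug dosed ip once daily for 5 consecutive days, starting 24 h after implantation, in 0.9% saline or, where insoluble, Emulphor 620. Percentage body-weight change recorded per dose group.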"}, "Mus musculus [22]": {"tested_on": "Mus musculus", "assay": "The compound was tested for mean survival time for 15 mice implanted Intraperitoneally with P-388/FU Leukemia cell line at 30 mg/kg", "conditions": "route intraperitoneal", "method_in_brief": "as §1"}, "Mus musculus [23]": {"tested_on": "Mus musculus", "assay": "The compound was tested for increase in life span for mice implanted intraperitoneally with P-388/0 Leukemia cell line at 30 mg/kg", "conditions": "P388, ip, route intraperitoneal", "method_in_brief": "as §3"}, "Mus musculus [24]": {"tested_on": "Mus musculus", "assay": "The compound was tested for mean survival time for 15 mice implanted Intraperitoneally with P-388/0 Leukemia cell line at 30 mg/kg", "conditions": "route intraperitoneal", "method_in_brief": "as §1"}, "Mus musculus [25]": {"tested_on": "Mus musculus", "assay": "The compound was tested for change in weight for mice implanted intraperitoneally with P-388/FU Leukemia cell line at 30 mg/kg", "conditions": "route intraperitoneal", "method_in_brief": "as §4"}, "Mus musculus [26]": {"tested_on": "Mus musculus", "assay": "The compound was tested for mean survival time for 15 mice implanted Intraperitoneally with P-388/0 Leukemia cell line at 20 mg/kg", "conditions": "route intraperitoneal", "method_in_brief": "as §1"}, "Mus musculus [27]": {"tested_on": "Mus musculus", "assay": "The compound was tested for change in weight for mice implanted intraperitoneally with P-388/FU Leukemia cell line at 20 mg/kg", "conditions": "route intraperitoneal", "method_in_brief": "as §4"}, "Mus musculus [28]": {"tested_on": "Mus musculus", "assay": "The compound was tested for mean survival time for 15 mice implanted Intraperitoneally with P-388/FU Leukemia cell line at 20 mg/kg", "conditions": "route intraperitoneal", "method_in_brief": "as §1"}, "Mus musculus [29]": {"tested_on": "Mus musculus", "assay": "The compound was tested for change in weight for mice implanted intraperitoneally with P-388/FU Leukemia cell line at 40 mg/kg", "conditions": "route intraperitoneal", "method_in_brief": "as §4"}, "Mus musculus [30]": {"tested_on": "Mus musculus", "assay": "The compound was tested for change in weight for mice implanted intraperitoneally with P-388/0 Leukemia cell line at 20 mg/kg", "conditions": "route intraperitoneal", "method_in_brief": "as §4"}, "Mus musculus [31]": {"tested_on": "Mus musculus", "assay": "The compound was tested for mean survival time for 15 mice implanted Intraperitoneally with P-388/FU Leukemia cell line at 40 mg/kg", "conditions": "route intraperitoneal", "method_in_brief": "as §1"}, "Mus musculus [32]": {"tested_on": "Mus musculus", "assay": "The compound was tested for increase in life span for mice implanted intraperitoneally with P-388/0 Leukemia cell line at 20 mg/kg", "conditions": "P388, ip, route intraperitoneal", "method_in_brief": "as §3"}, "Mus musculus [33]": {"tested_on": "Mus musculus", "assay": "The compound was tested for increase in life span for mice implanted intraperitoneally with P-388/FU Leukemia cell line at 30 mg/kg", "conditions": "P388, ip, route intraperitoneal", "method_in_brief": "as §3"}}}
{"smiles": "O=c1[nH]c(=O)n([C@H]2C[C@H](O)[C@@H](CO)O2)cc1F", "note": "[FLOXURIDINE]", "values": [{"measurement": "MST", "setting": "Mus musculus [1]", "value": 13, "unit": "days"}, {"measurement": "MST", "setting": "Mus musculus [2]", "value": 13, "unit": "days"}, {"measurement": "Weight change", "setting": "Mus musculus [3]", "value": -6, "unit": "%"}, {"measurement": "Weight change", "setting": "Mus musculus [4]", "value": -10, "unit": "%"}, {"measurement": "MST", "setting": "Mus musculus [5]", "value": 20, "unit": "days"}, {"measurement": "ILS at 67 mg/kg", "setting": "Mus musculus [6]", "value": 45, "unit": "%"}, {"measurement": "Weight change", "setting": "Mus musculus [7]", "value": -5, "unit": "%"}, {"measurement": "ILS at 100 mg/kg", "setting": "Mus musculus [8]", "value": 18, "unit": "%"}, {"measurement": "ILS at 150 mg/kg", "setting": "Mus musculus [9]", "value": 18, "unit": "%"}, {"measurement": "ILS at 67 mg/kg", "setting": "Mus musculus [10]", "value": 9, "unit": "%"}, {"measurement": "ILS at 150 mg/kg", "setting": "Mus musculus [11]", "value": 82, "unit": "%"}, {"measurement": "MST", "setting": "Mus musculus [12]", "value": 16, "unit": "days"}, {"measurement": "Weight change", "setting": "Mus musculus [13]", "value": -2, "unit": "%"}, {"measurement": "MST", "setting": "Mus musculus [14]", "value": 12, "unit": "days"}, {"measurement": "Weight change", "setting": "Mus musculus [15]", "value": -4, "unit": "%"}, {"measurement": "Weight change", "setting": "Mus musculus [16]", "value": -10, "unit": "%"}, {"measurement": "MST", "setting": "Mus musculus [17]", "value": 19, "unit": "days"}, {"measurement": "ILS at 100 mg/kg", "setting": "Mus musculus [18]", "value": 73, "unit": "%"}]}
{"smiles": "O=c1[nH]cc(F)c(=O)[nH]1", "note": "[FLUOROURACIL]", "values": [{"measurement": "ILS at 40 mg/kg", "setting": "Mus musculus [19]", "value": -18, "unit": "%"}, {"measurement": "ILS at 20 mg/kg", "setting": "Mus musculus [20]", "value": -9, "unit": "%"}, {"measurement": "Weight change", "setting": "Mus musculus [21]", "value": -15, "unit": "%"}, {"measurement": "MST", "setting": "Mus musculus [22]", "value": 9, "unit": "days"}, {"measurement": "ILS at 30 mg/kg", "setting": "Mus musculus [23]", "value": 55, "unit": "%"}, {"measurement": "MST", "setting": "Mus musculus [24]", "value": 17, "unit": "days"}, {"measurement": "Weight change", "setting": "Mus musculus [25]", "value": -15, "unit": "%"}, {"measurement": "MST", "setting": "Mus musculus [26]", "value": 16, "unit": "days"}, {"measurement": "Weight change", "setting": "Mus musculus [27]", "value": -6, "unit": "%"}, {"measurement": "MST", "setting": "Mus musculus [28]", "value": 10, "unit": "days"}, {"measurement": "Weight change", "setting": "Mus musculus [29]", "value": -18, "unit": "%"}, {"measurement": "Weight change", "setting": "Mus musculus [30]", "value": -5, "unit": "%"}, {"measurement": "MST", "setting": "Mus musculus [31]", "value": 9, "unit": "days"}, {"measurement": "ILS at 20 mg/kg", "setting": "Mus musculus [32]", "value": 45, "unit": "%"}, {"measurement": "ILS at 30 mg/kg", "setting": "Mus musculus [33]", "value": -18, "unit": "%"}]}
